Sampled rows, rich in hits. Any-hit rate of the full collection: about 3.4%.
GPR7 antag = blocks human GPR7 receptor signaling | AID 1861 | hit rate 1.1% among 290,000 | GPR7-expressing cells, fluorescence antagonist assay | inhibition, % at 4.4 µM; in the data active means inhibition above about 16%, passing the limit was not always enough;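 further: cells stimulated with the agonist NPW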
TAAR1 ag = human TAAR1 agonism. hit rate 0.99% among 360,000. CHO RD-HGA16 TAAR1, Fluo-8 calcium fluorescence; vehicle wells 0%, saturating PEA agonist 100%. activation, % at 3 µM. Q96RJ0;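 active means activation above the mean activation of all test compounds in the run plus 3 SD, cut at about 38% in these data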
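System: CHO RD-HGA16 cells carrying human TAAR1 plus Gα16; Incubation: 17-24 h seeding, 75 min 37 °C dye, 30 min RT; Measured by: Fluo-8 fluorescence, 5 s baseline then 140 s kinetic read; Control set: DMSO and PEA EC100; Replication: single well for each compound.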
TRPML3 agonist = activates the human TRPML3 channel. Q8TDD5. HEK293 TRPML3-YFP, Fluo-8 calcium fluorescence; 100% = the carbachol control signal. activation, % at 3 µM. hit rate 0.29% among 220,000;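 active means activation above its plate's cutoff, the mean activation of the plate's test wells plus 3 SD, cut at about 12% in these data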
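system = HEK293 cells stably carrying human TRPML3-YFP | doses = one concentration, 3 µM nominal, 0.3% DMSO | timing = dye loading 1 h 37 °C then 30 min ambient, 125 s read | detection = Fluo-8 calcium dye fluorescence, ex 470-495, em 515-575 nm | benchmarks = high control carbachol 87 µM, low control DMSO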
TAAR1 antagonist = antagonists of human TAAR1; CHO RD-HGA16 TAAR1, Fluo-8 calcium fluorescence, antagonist; inhibition, % at 3 µM; hit rate 1.5% among 360,000;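 active means inhibition above a per-plate cutoff, the mean inhibition of test compounds on that plate plus 3 SD, cut at about 49% in these data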
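Assay system: RD-HGA16 CHO cells with stable hTAAR1 and Gα16 / Reagent: EC80 β-phenethylamine stimulus / Doses: 3 µM, single point / Timing: dye loading 75 min at 37 °C, then 30 min room temperature / Measured by: Fluo-8 intracellular calcium dye fluorescence, real-time kinetic reads / Controls: vehicle wells and EC80 agonist wells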
zfTRPN1 agonist = agonists of zebrafish TRPN1 channel | HEK293 zebrafish TRPN1-YFP, Fluo-8 calcium fluorescence; 100% = response to 87 µM carbachol | hit rate 0.18% among 220,000 | AID 1424 | activation, % at 3 µM;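 active means activation above its plate's cutoff, the mean activation of test wells on that plate plus 3 SD, cut at about 19% in these data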
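Material – zebrafish TRPN1-YFP in HEK293 cells · Doses – 3 µM single point · Schedule – dye 1 h 37 °C plus 30 min RT · Signal – Fluo-8 calcium fluorescence, excitation 470-495 nm, emission 515-575 nm · Read-out – % activation versus carbachol response · Control set – carbachol high, DMSO low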
LANA-H2B inh = blocks KSHV LANA binding to histone H2A/H2B; Q9QR71; cell-free LANA-H2A/H2B peptide, fluorescence polarization; inhibition, % (concentration not given with the values); hit rate 0.6% among 320,000; AID 2629; in the data active means inhibition mostly above about 10%, no sharp cut-off; inactive means mostly below about 6.7%
Target sequence (Q9QR71 whole entry, looked up): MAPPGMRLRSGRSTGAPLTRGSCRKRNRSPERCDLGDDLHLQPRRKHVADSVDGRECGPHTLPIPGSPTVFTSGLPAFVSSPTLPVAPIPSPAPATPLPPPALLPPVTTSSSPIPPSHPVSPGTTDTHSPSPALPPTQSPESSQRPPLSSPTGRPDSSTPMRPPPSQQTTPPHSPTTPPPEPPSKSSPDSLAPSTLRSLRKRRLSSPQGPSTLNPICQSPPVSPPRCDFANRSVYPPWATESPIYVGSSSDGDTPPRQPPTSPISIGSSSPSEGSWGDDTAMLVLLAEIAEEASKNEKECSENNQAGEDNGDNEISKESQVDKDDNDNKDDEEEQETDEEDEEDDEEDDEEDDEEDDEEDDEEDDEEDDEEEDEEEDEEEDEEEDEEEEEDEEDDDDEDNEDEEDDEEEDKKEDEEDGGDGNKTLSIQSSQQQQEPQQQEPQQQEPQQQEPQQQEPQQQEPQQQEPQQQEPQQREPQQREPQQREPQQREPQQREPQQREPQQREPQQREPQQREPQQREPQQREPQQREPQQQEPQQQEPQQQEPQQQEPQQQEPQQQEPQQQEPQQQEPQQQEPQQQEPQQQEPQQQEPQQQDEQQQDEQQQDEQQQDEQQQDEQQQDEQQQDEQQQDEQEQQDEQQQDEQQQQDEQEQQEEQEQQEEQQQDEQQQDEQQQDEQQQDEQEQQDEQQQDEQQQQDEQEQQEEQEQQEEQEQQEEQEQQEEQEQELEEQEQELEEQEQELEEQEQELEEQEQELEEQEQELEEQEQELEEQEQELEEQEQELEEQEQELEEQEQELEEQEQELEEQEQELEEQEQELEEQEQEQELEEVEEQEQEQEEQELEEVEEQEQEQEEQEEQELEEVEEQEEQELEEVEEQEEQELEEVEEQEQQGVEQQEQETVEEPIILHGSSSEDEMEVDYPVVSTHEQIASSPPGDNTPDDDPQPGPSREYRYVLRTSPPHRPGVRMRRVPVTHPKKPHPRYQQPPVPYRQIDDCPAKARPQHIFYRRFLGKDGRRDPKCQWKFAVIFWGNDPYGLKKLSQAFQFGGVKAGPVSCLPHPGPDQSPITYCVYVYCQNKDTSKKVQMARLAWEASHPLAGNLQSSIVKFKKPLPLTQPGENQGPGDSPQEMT
TAAR1 ag conf = confirmation of human TAAR1 agonists | CHO RD-HGA16 TAAR1, Fluo-8 calcium fluorescence; scaled: DMSO 0%, maximal phenethylamine 100% | shares compounds with TAAR1 ag | activation, % at 3 µM | AID 651783 | hit rate 82% among 2,400;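 active means activation above a cutoff set at the run's mean compound activation plus 3 SD, cut at about 39% in these data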
Ga16 nonsel ag = nonselective agonism, TAAR1 counter-screen; CHO-Ga16 parental, Fluo-8 calcium fluorescence; normalized to maximal ATP response, DMSO zero; activation, % at 3 µM; hit rate 50% among 2,400; shares compounds with TAAR1 ag;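 active means activation above the run cutoff, the mean activation over all tested wells plus 3 SD, cut at about 12% in these data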
TAAR1 desensitize = counter-screen for human TAAR1 agonists: agonists that desensitize TAAR1; AID 651951; hit rate 46% among 2,400; CHO RD-HGA16 hTAAR1, Fluo-8 calcium, beta-PEA response inhibition; inhibition, % at 3 µM; shares compounds with TAAR1 ag;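 active means inhibition above the run cutoff, the mean inhibition of all test compounds plus 3 SD, cut at about 49% in these data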;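 further: beta-PEA stimulus applied at its EC80; loss of beta-PEA calcium signal after compound pretreatment read as receptor desensitization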
Ga16 antag count = counter-screen for TAAR1 agonists: nonselective Ga16 antagonists. shares compounds with TAAR1 ag. CHO-Ga16 ATP-induced calcium, Fluo-8 fluorescence. inhibition, % at 3 µM. hit rate 39% among 2,400;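 active means inhibition above the plate's mean compound inhibition plus 3 SD, computed per plate, cut at about 22% in these data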
Large screens that a line does not name were inactive (follow-up assays come after a bar, where shown).

CC(=O)C1=C(O)C(=O)N(CCc2ccccc2)C1c1ccccc1[N+](=O)[O-] (centres undefined)	TAAR1 ag 67 | TAAR1 ag conf 62 | Ga16 nonsel ag inactive | TAAR1 desensitize inactive | Ga16 antag count inactive
Cc1ccc(NS(=O)(=O)c2ccc(C(=O)NCc3ccncc3)cc2)cc1	TAAR1 ag 69 (no result: GPR7 antag, TRPML3 agonist, zfTRPN1 agonist) | TAAR1 ag conf 61 | Ga16 nonsel ag 25 | TAAR1 desensitize inactive | Ga16 antag count 32
CC1(c2ccc(Cl)cc2)NC(=O)N(CC(=O)Nc2ccc3c(c2)OCO3)C1=O (centres undefined)	TAAR1 ag 59 (no result: GPR7 antag, TRPML3 agonist, zfTRPN1 agonist, LANA-H2B inh) | TAAR1 ag conf 77 | Ga16 nonsel ag 24 | TAAR1 desensitize 54 | Ga16 antag count 24
CC(=O)N(Cc1ccc(F)cc1)C1=C(NCCc2ccccc2)C(=O)c2ccccc2C1=O	TAAR1 ag 50 | TAAR1 ag conf inactive | Ga16 nonsel ag inactive | TAAR1 desensitize inactive | Ga16 antag count inactive
O=C1C(Cl)=C(NCCc2ccccc2)C(=O)c2ccccc21	TAAR1 ag 79, TAAR1 antagonist 67 (no result: GPR7 antag, TRPML3 agonist, zfTRPN1 agonist, LANA-H2B inh) | TAAR1 ag conf 107 | Ga16 nonsel ag 14 | TAAR1 desensitize 96 | Ga16 antag count 28
O=C1c2ccccc2S(=O)(=O)c2cc(C(=O)N(c3ccccn3)c3ccccn3)ccc21	TAAR1 ag 145, TRPML3 agonist 76, TAAR1 antagonist 65, zfTRPN1 agonist 35 | TAAR1 ag conf 138 | Ga16 nonsel ag 94 | TAAR1 desensitize 59 | Ga16 antag count inactive
CCOC(=O)C1=C(COC(=O)/C=C/c2cccc(Cl)c2)NC(=O)NC1C (centres undefined)	none (no result: GPR7 antag, TRPML3 agonist, zfTRPN1 agonist)
CC1(C)CC[C@]2(C(=O)O)CC[C@]3(C)C(=CC[C@@H]4[C@@]5(C)CC[C@H](O[C@@H]6O[C@H](C(=O)O)[C@@H](O)[C@H](O[C@@H]7OC[C@H](O)[C@H](O)[C@H]7O)[C@H]6O)C(C)(C)[C@@H]5CC[C@]43C)[C@@H]2C1	TAAR1 ag 109, TAAR1 antagonist 109 (no result: GPR7 antag, TRPML3 agonist, zfTRPN1 agonist) | TAAR1 ag conf 84 | Ga16 nonsel ag 66 | TAAR1 desensitize 104 | Ga16 antag count 95
CCCc1[nH]nc2c1C1(CCN(C(=O)OCc3ccccc3)CC1)C(C#N)=C(N)O2	none
CC(C)[C@@H]1CC[C@@H](C)C[C@H]1OC[B-](F)(F)F	none (no result: GPR7 antag, TRPML3 agonist, zfTRPN1 agonist, LANA-H2B inh)
CSc1ccccc1OCc1cc(C(=O)NC(C)c2cnn(C)c2)no1 (centres undefined)	none (no result: TRPML3 agonist, zfTRPN1 agonist)
COc1cccc(CNC(=O)[C@H]2CCCN2C(=O)[C@H]2CCCN2C(=O)c2ccc(F)c(C(F)(F)F)c2)c1	none (no result: GPR7 antag, TRPML3 agonist, zfTRPN1 agonist, LANA-H2B inh)
O=C1C=C(c2cccc3c2Oc2ccccc2S3)C[C@@H](c2ccc3c(c2)OCO3)C1	none (no result: GPR7 antag, TRPML3 agonist, zfTRPN1 agonist, LANA-H2B inh)
Nc1nc(N)c(C=Nc2ccc(Br)cc2)c(Nc2ccc(Br)cc2)n1	TAAR1 ag 80 | TAAR1 ag conf 43 | Ga16 nonsel ag 19 | TAAR1 desensitize inactive | Ga16 antag count inactive
CCOc1ccc(S(=O)(=O)Nc2cccc(C(=O)NCC(c3ccccc3)N(C)C)c2)cc1 (centres undefined)	TAAR1 ag 58 (no result: GPR7 antag, TRPML3 agonist, zfTRPN1 agonist, LANA-H2B inh) | TAAR1 ag conf inactive | Ga16 nonsel ag 23 | TAAR1 desensitize inactive | Ga16 antag count 26
Cc1sc2nc(CSc3nnnn3-c3ccc(Cl)cc3)[nH]c(=O)c2c1C	none (no result: LANA-H2B inh)
Cc1cccn2c(CN(C)C3CCOC3)c(C(=O)N3CCCCC3)nc12 (centres undefined)	none

Screening results: PubChem BioAssay, several laboratories
